Source: publication PMC4806784 (Investigational new drugs, 2015)
Where two headings read alike, the source gives them in different places.

Assay type: in vivo, human
Settings: for AUC(0-t) / Cmax / Tmax / half-life / concentration at 12 h: plasma; for concentration at 12 h: C12h
Procedure, shortened: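 Test compound was given as oral capsules with […] water after a 2-h fast, BID Q12hr, 3–6 patients per dose level. Docetaxel 60 mg/m2 was a 1-h IV infusion 2 h beforehand. […] was sampled on Cycle 1 Day 1 (predose, 0.5–24 h after dose 1) and Day 2 (predose, 0.5–44 h after dose 4). Analysis was non-compartmental, with AUC by linear-up/log-down trapezoidal method and Cmax/Tmax by inspection.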

With `O=C(O)[C@]1(Cc2cccc(Nc3nccs3)n2)CC[C@@H](Oc2cccc(Cl)c2F)CC1` [MK-5108] the “mean target trough concentration of 2 μM” value (Panel 2 (CT with docetaxel), any tested dose level) was “not achieved”, the “dose proportionality of AUC0-12h and Cmax” value (following the first dose) was “less than dose proportionally” and the “dose proportionality of AUC0-12h and Cmax” value (following the fourth dose, 100 to 1800 mg (Q12hr)) was “roughly dose proportionally”. The “dose proportionality of serum concentration at 12 hours post dose (trough)” value (human, in vivo) was “roughly dose proportionally”, the “shape of mean plasma concentration decline” value (human, in vivo) was “biphasic decline” and the AUC(0-t) (human, iv, 60 mg/m2, AUC0-12h, 100 mg/day, Panel 2 (CT, docetaxel 60 mg/m^2 IV), Dose 1) was 7.9 ± 2 µM·h. For the same compound, the AUC(0-t) (human, iv, 60 mg/m2, AUC0-12h, 100 mg/day, Panel 2 (CT, docetaxel 60 mg/m^2 IV), Dose 4) was 10.8 ± 3.3 µM·h, the AUC(0-t) (human, iv, 60 mg/m2, AUC0-12h, 150 mg/day, Panel 2 (CT, docetaxel 60 mg/m^2 IV), Dose 1) was 15 ± 9.2 µM·h and the AUC(0-t) (human, iv, 60 mg/m2, AUC0-12h, 150 mg/day, Panel 2 (CT, docetaxel 60 mg/m^2 IV), Dose 4) was 16.4 ± 8.9 µM·h. It also gave an AUC(0-t) (human, iv, 60 mg/m2, AUC0-12h, 225 mg/day, Panel 2 (CT, docetaxel 60 mg/m^2 IV), Dose 1) of 18.5 ± 6.2 µM·h, an AUC(0-t) (human, iv, 60 mg/m2, AUC0-12h, 225 mg/day, Panel 2 (CT, docetaxel 60 mg/m^2 IV), Dose 4) of 23.4 ± 8.8 µM·h and a Cmax (human, iv, 60 mg/m2, Cmax, 100 mg/day, Panel 2 (CT, docetaxel 60 mg/m^2 IV), Dose 1) of 2.3 ± 1.2 µM. The Cmax (human, iv, 60 mg/m2, Cmax, 100 mg/day, Panel 2 (CT, docetaxel 60 mg/m^2 IV), Dose 4) was 2.2 ± 1 µM, the Cmax (human, iv, 60 mg/m2, Cmax, 150 mg/day, Panel 2 (CT, docetaxel 60 mg/m^2 IV), Dose 1) was 3.5 ± 2 µM and the Cmax (human, iv, 60 mg/m2, Cmax, 150 mg/day, Panel 2 (CT, docetaxel 60 mg/m^2 IV), Dose 4) was 3.2 ± 1.7 µM. It also gave a Cmax (human, iv, 60 mg/m2, Cmax, 225 mg/day, Panel 2 (CT, docetaxel 60 mg/m^2 IV), Dose 1) of 5 ± 0.8 µM, a Cmax (human, iv, 60 mg/m2, Cmax, 225 mg/day, Panel 2 (CT, docetaxel 60 mg/m^2 IV), Dose 4) of 5.3 ± 1.7 µM and a Tmax (human, iv, 60 mg/m2, Tmax, 100 mg/day, Panel 2 (CT, docetaxel 60 mg/m^2 IV), Dose 1, median (range)) of 2 h. It also gave a Tmax (human, iv, 60 mg/m2, Tmax, 100 mg/day, Panel 2 (CT, docetaxel 60 mg/m^2 IV), Dose 4, median (range)) of 4 h, a Tmax (human, iv, 60 mg/m2, Tmax, 150 mg/day, Panel 2 (CT, docetaxel 60 mg/m^2 IV), Dose 1, median (range)) of 3.5 h and a Tmax (human, iv, 60 mg/m2, Tmax, 150 mg/day, Panel 2 (CT, docetaxel 60 mg/m^2 IV), Dose 4, median (range)) of 5 h. The Tmax (human, iv, 60 mg/m2, Tmax, 225 mg/day, Panel 2 (CT, docetaxel 60 mg/m^2 IV), Dose 1, median (range)) was 2 h, the Tmax (human, iv, 60 mg/m2, Tmax, 225 mg/day, Panel 2 (CT, docetaxel 60 mg/m^2 IV), Dose 4, median (range)) was 3 h and the half-life (human, iv, 60 mg/m2, t1/2, 100 mg/day, Panel 2 (CT, docetaxel 60 mg/m^2 IV), Dose 4) was 13.5 ± 10.6 h. The half-life (human, iv, 60 mg/m2, t1/2, 150 mg/day, Panel 2 (CT, docetaxel 60 mg/m^2 IV), Dose 4) was 10.1 ± 5 h, the half-life (human, iv, 60 mg/m2, t1/2, 225 mg/day, Panel 2 (CT, docetaxel 60 mg/m^2 IV), Dose 4) was 9.2 ± 5.1 h and the concentration at 12 h (human, iv, 100 mg/day, Panel 2 (CT, docetaxel 60 mg/m^2 IV), Dose 1) was 0.15 ± 0.12 µM. The concentration at 12 h (human, iv, 100 mg/day, Panel 2 (CT, docetaxel 60 mg/m^2 IV), Dose 4) was 0.21 ± 0.1 µM, the concentration at 12 h (human, iv, 150 mg/day, Panel 2 (CT, docetaxel 60 mg/m^2 IV), Dose 1) was 0.33 ± 0.22 µM and the concentration at 12 h (human, iv, 150 mg/day, Panel 2 (CT, docetaxel 60 mg/m^2 IV), Dose 4) was 0.51 ± 0.37 µM. The concentration at 12 h (human, iv, 225 mg/day, Panel 2 (CT, docetaxel 60 mg/m^2 IV), Dose 1) was 0.46 ± 0.26 µM, the concentration at 12 h (human, iv, 225 mg/day, Panel 2 (CT, docetaxel 60 mg/m^2 IV), Dose 4) was 0.66 ± 0.62 µM and the AUC(0-t) (human, oral, 200 mg/day, AUC0-12h, Panel 1 (MT), Dose 1) was 17.5 ± 5.6 µM·h. For the same compound, the AUC(0-t) (human, oral, 200 mg/day, AUC0-12h, Panel 1 (MT), Dose 4) was 31.2 ± 16.3 µM·h, the concentration at 12 h (human, oral, 200 mg/day, Panel 1 (MT), Dose 1) was 0.35 ± 0.05 µM and the concentration at 12 h (human, oral, 200 mg/day, Panel 1 (MT), Dose 4) was 1.92 ± 1.91 µM. It also gave a Cmax (human, oral, 200 mg/day, Cmax, Panel 1 (MT), Dose 1) of 3.9 ± 0.7 µM, a Cmax (human, oral, 200 mg/day, Cmax, Panel 1 (MT), Dose 4) of 4.8 ± 1 µM and a Tmax (human, oral, 200 mg/day, Tmax, Panel 1 (MT), Dose 1, median (range)) of 4 h. It also gave a Tmax (human, oral, 200 mg/day, Tmax, Panel 1 (MT), Dose 4, median (range)) of 4 h, a half-life (human, oral, 200 mg/day, t1/2, 200 mg/day, Panel 1 (MT), Dose 4) of 9.3 ± 1.2 h and an AUC(0-t) (human, oral, 400 mg/day, AUC0-12h, Panel 1 (MT), Dose 1) of 27 ± 12.2 µM·h. For the same compound, the AUC(0-t) (human, oral, 400 mg/day, AUC0-12h, Panel 1 (MT), Dose 4) was 75.7 ± 46.2 µM·h, the concentration at 12 h (human, oral, 400 mg/day, Panel 1 (MT), Dose 1) was 0.25 ± 0.13 µM and the concentration at 12 h (human, oral, 400 mg/day, Panel 1 (MT), Dose 4) was 2.02 ± 1.52 µM. For the same compound, the Cmax (human, oral, 400 mg/day, Cmax, Panel 1 (MT), Dose 1) was 6.7 ± 2.4 µM, the Cmax (human, oral, 400 mg/day, Cmax, Panel 1 (MT), Dose 4) was 11 ± 5.3 µM and the Tmax (human, oral, 400 mg/day, Tmax, Panel 1 (MT), Dose 1, median (range)) was 2 h. The Tmax (human, oral, 400 mg/day, Tmax, Panel 1 (MT), Dose 4, median (range)) was 6 h, the half-life (human, oral, 400 mg/day, t1/2, 400 mg/day, Panel 1 (MT), Dose 4) was 8.7 ± 6.7 h and the AUC(0-t) (human, oral, 800 mg/day, AUC0-12h, Panel 1 (MT), Dose 1) was 69 ± 41.9 µM·h. It also gave an AUC(0-t) (human, oral, 800 mg/day, AUC0-12h, Panel 1 (MT), Dose 4) of 95.5 ± 44.9 µM·h, a concentration at 12 h (human, oral, 800 mg/day, Panel 1 (MT), Dose 1) of 1.68 ± 1.91 µM and a concentration at 12 h (human, oral, 800 mg/day, Panel 1 (MT), Dose 4) of 4.53 ± 2.68 µM. It also gave a Cmax (human, oral, 800 mg/day, Cmax, Panel 1 (MT), Dose 1) of 19.5 ± 5.5 µM, a Cmax (human, oral, 800 mg/day, Cmax, Panel 1 (MT), Dose 4) of 20 ± 11 µM and a Tmax (human, oral, 800 mg/day, Tmax, Panel 1 (MT), Dose 1, median (range)) of 1 h. The Tmax (human, oral, 800 mg/day, Tmax, Panel 1 (MT), Dose 4, median (range)) was 1 h, the half-life (human, oral, 800 mg/day, t1/2, 800 mg/day, Panel 1 (MT), Dose 4) was 11.1 ± 1.1 h and the AUC(0-t) (human, oral, 1200 mg/day, AUC0-12h, Panel 1 (MT), Dose 1) was 96.6 ± 45.6 µM·h. The AUC(0-t) (human, oral, 1200 mg/day, AUC0-12h, Panel 1 (MT), Dose 4) was 116 ± 61.4 µM·h, the concentration at 12 h (human, oral, 1200 mg/day, Panel 1 (MT), Dose 1) was 2.12 ± 2.09 µM and the concentration at 12 h (human, oral, 1200 mg/day, Panel 1 (MT), Dose 4) was 3.31 ± 0.53 µM. It also gave a Cmax (human, oral, 1200 mg/day, Cmax, Panel 1 (MT), Dose 1) of 22.3 ± 12.7 µM, a Cmax (human, oral, 1200 mg/day, Cmax, Panel 1 (MT), Dose 4) of 25 ± 9.4 µM and a Tmax (human, oral, 1200 mg/day, Tmax, Panel 1 (MT), Dose 1, median (range)) of 2 h. It also gave a Tmax (human, oral, 1200 mg/day, Tmax, Panel 1 (MT), Dose 4, median (range)) of 3 h, a half-life (human, oral, 1200 mg/day, t1/2, 1200 mg/day, Panel 1 (MT), Dose 4) of 8.3 ± 3.3 h and an AUC(0-t) (human, oral, 1500 mg/day, AUC0-12h, Panel 1 (MT), Dose 1) of 83.2 ± 50.8 µM·h. It also gave an AUC(0-t) (human, oral, 1500 mg/day, AUC0-12h, Panel 1 (MT), Dose 4) of 131 ± 53.2 µM·h, a concentration at 12 h (human, oral, 1500 mg/day, Panel 1 (MT), Dose 1) of 1.04 ± 0.4 µM and a concentration at 12 h (human, oral, 1500 mg/day, Panel 1 (MT), Dose 4) of 2.8 ± 1.26 µM. It also gave a Cmax (human, oral, 1500 mg/day, Cmax, Panel 1 (MT), Dose 1) of 20.8 ± 10.6 µM, a Cmax (human, oral, 1500 mg/day, Cmax, Panel 1 (MT), Dose 4) of 28.9 ± 13.6 µM and a Tmax (human, oral, 1500 mg/day, Tmax, Panel 1 (MT), Dose 1, median (range)) of 2 h. For the same compound, the Tmax (human, oral, 1500 mg/day, Tmax, Panel 1 (MT), Dose 4, median (range)) was 2 h, the half-life (human, oral, 1500 mg/day, t1/2, 1500 mg/day, Panel 1 (MT), Dose 4) was 11.4 ± 2 h and the AUC(0-t) (human, oral, 1800 mg/day, AUC0-12h, Panel 1 (MT), Dose 1) was 101 ± 39.3 µM·h. The AUC(0-t) (human, oral, 1800 mg/day, AUC0-12h, Panel 1 (MT), Dose 4) was 234 ± 62.7 µM·h, the concentration at 12 h (human, oral, 1800 mg/day, Panel 1 (MT), Dose 1) was 4.78 ± 4.64 µM and the concentration at 12 h (human, oral, 1800 mg/day, Panel 1 (MT), Dose 4) was 6.85 ± 3.96 µM. The Cmax (human, oral, 1800 mg/day, Cmax, Panel 1 (MT), Dose 1) was 24.8 ± 9.6 µM, the Cmax (human, oral, 1800 mg/day, Cmax, Panel 1 (MT), Dose 4) was 50.2 ± 11.4 µM and the Tmax (human, oral, 1800 mg/day, Tmax, Panel 1 (MT), Dose 1, median (range)) was 2 h. The Tmax (human, oral, 1800 mg/day, Tmax, Panel 1 (MT), Dose 4, median (range)) was 3 h, the half-life (human, oral, 1800 mg/day, t1/2, 1800 mg/day, Panel 1 (MT), Dose 4) was 6.6 ± 0.6 h and the Tmax (human, oral, Median Tmax, following the first dose, across dose levels) was 1 to 4 h. It also gave a Tmax (human, oral, Median Tmax, following the fourth dose, across dose levels) of 1 to 6 h, a half-life (human, oral, mean t1/2, range across dose levels, across both panels) of 6.6 to 13.5 h and a half-life (human, oral, t1/2 range (variable), following Dose 4) of 5 to 29 h.
